RAD52 anneal inh: RAD52 (human) annealing inhibition; P43351; recombinant RAD52 DNA annealing, FRET fluorescence; inhibition, % at 18.7 µM; 360,000 compounds, 0.46% hits; AID 651710;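 active means every replicate showing at least 50% inhibition; inconclusive means mean inhibition at least 50% but not in every replicate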
GSIS activator: GLuc luminescence reporter in INS-1E cells, primary screen for activators of glucose-dependent secretion of insulin; INS-1E GLuc reporter insulin secretion, 2-3 h; activation, % at 16.6 µM; AID 743287; 370,000 compounds, 0.61% hits;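 active means lowest replicate activation of at least 40%, so every replicate reaches that level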;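 further: 0% = median of neutral control wells and 100% = median of IBMX positive control wells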
RAD54 inh: blocks human RAD54 Holliday junction branch migration; FAM/BHQ fluorescence; 360,000 compounds, 0.14% hits; AID 602329; Q92698; inhibition, % at 10.4 µM;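 active means mean normalized replicate activity at least 40 and at least half of replicates scoring 40 or more; inconclusive means only one of the two criteria met; inactive means mean below 40 and under half of replicates reaching 40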;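 further: 0% = median of neutral control wells and 100% = median of positive control wells; inhibitors cause a drop in the FAM fluorescence signal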
MLL AF4-AF9 inh: blocks AF4 peptide binding to human AF9 | inhibition, % at 10 µM | AlphaScreen, biotin-AF4 peptide binding to FLAG-AF9 | P42568 | 350,000 compounds, 0.47% hits;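 active means every replicate reaching a set inhibition limit, whatever the replicate mean, cut at about 25% in these data; inconclusive means mean inhibition reaches that limit but some replicates miss it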;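 further: 0% = plate neutral control median and 100% = total signal loss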
Target sequence (P42568 whole entry, looked up): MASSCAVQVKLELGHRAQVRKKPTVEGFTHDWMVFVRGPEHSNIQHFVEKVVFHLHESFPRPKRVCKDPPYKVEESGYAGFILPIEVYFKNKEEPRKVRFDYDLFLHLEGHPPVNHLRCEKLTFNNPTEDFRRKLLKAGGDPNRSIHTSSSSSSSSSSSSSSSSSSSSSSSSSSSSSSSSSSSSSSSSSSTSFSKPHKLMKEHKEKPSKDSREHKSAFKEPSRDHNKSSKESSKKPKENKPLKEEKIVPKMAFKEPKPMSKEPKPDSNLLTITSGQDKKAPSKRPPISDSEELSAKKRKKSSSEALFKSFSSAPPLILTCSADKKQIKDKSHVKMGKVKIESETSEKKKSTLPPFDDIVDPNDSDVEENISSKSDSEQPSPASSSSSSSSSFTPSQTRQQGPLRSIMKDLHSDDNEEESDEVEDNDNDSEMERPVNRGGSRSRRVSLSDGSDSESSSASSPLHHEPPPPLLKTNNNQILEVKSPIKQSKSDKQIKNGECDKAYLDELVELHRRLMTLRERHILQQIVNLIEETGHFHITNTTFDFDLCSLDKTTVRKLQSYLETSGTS
S100A4 inh HTS: inhibitors of human S100A4 binding to myosin IIA peptide | P26447 | inhibition, % at 10.7 µM | S100A4/TAMRA-MyoIIA peptide fluorescence polarization | AID 652163 | 360,000 compounds, 0.14% hits;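 active means mean inhibition of at least 70% across replicates, with every replicate also reaching that level; inconclusive means mean inhibition reaches 70% but some replicates fall short; inactive means mean inhibition below 70%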
Target sequence (P26447 whole entry, looked up): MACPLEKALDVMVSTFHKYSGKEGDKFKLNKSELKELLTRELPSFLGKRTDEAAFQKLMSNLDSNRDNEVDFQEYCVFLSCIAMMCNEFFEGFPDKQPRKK
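Material: S100A4 monomer (human). Medium: Calcium-containing HEPES buffer, pH 7.2. Probe or stimulus: labelled myosin peptide probe, 5 nM. Compound dosing: one concentration per compound. Timing: polarization read 5 min after assay mix addition, stable 5–60 min. Benchmarks: DMSO as neutral control, TFP as positive control.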
Rad54 DNA ctr: counter-screen for Rad54 inhibitors: DNA binding compounds; shares compounds with RAD54 inh; Acridine orange-DNA displacement, fluorescence polarization, 20 min; AC50, µM (doses to about 35 µM), inactives show at the highest dose activity change, negative = DNA binding; 460 compounds, 8% hits; AID 651673;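 active means signal drop giving an AC50 within twice the top valid tested concentration of each sample, actives reach about 35 µM in these data; inactive means activity opposite to expected, plus the rest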;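 further: polarization loss reports compound binding to salmon sperm DNA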
Starred values were filed as active, the others as inactive; i = inactive; ? = inconclusive; . = no result given. In the library only some 1.3% were active in any assay of this set; here they are far more common.

SMILES	RAD52 anneal inh	GSIS activator	RAD54 inh	MLL AF4-AF9 inh	S100A4 inh HTS	Rad54 DNA ctr
COc1cccc(S(=O)(=O)N2CC[C@@H]3[C@H]2c2cc(C#Cc4cccnc4)ccc2N(C)[C@H]3CO)c1	-25.2	-38.2	5.8	.	.	.
CN(C)/C=N/c1c(C#N)cnn1-c1ccccc1	6.5	13.5	-7.0	-67.2	-0.5	.
CN(C)CCSc1nc(N)c2c3c(sc2n1)CN(C)CC3	.	.	74.9*	.	.	-13.2%
O=C(C[C@H]1C=C[C@H](NC(=O)c2ccccn2)[C@H](CO)O1)NCc1cc(F)cc(F)c1	-17.2	7.1	-1.0	0.2	5.6	.
COCCCNC(=O)c1cc2cc3cc(OC)ccc3nc2o1	-6.0	0.7	8.8	-2.7	-10.2	.
CCCC(c1nnnn1Cc1ccc(OC)cc1)N1CCN(c2ccccc2)CC1 (centres undefined)	.	.	?	.	.	-10.3%
Cc1ccc(S(=O)(=O)N(C)C[C@@H]2OCCCC[C@@H](C)Oc3ccc(NC(=O)CCC(F)(F)F)cc3C(=O)N([C@H](C)CO)C[C@H]2C)cc1	6.4	-28.4	-6.8	0.3	-4.7	.
C[C@@H]1CCCCO[C@H](CN(C)S(C)(=O)=O)[C@@H](C)CN([C@H](C)CO)C(=O)c2cc(NC(=O)NC3CCCCC3)ccc2O1	15.3	0.7	1.8	-3.4	3.1	.
CCN(CC)CCSc1nnc2c3cc(C)ccc3n(Cc3ccccc3)c2n1	34.9	-5.9	?	5.9	-7.9	1.8%
COc1cc2nc(N(C)C)nc(N)c2cc1OC	.	.	94.3*	.	.	i
C[C@@H]1CCCCO[C@H](CN(C)C(=O)Nc2cccc3ccccc23)[C@@H](C)CN([C@H](C)CO)C(=O)c2cc(NC(=O)Nc3ccccc3)ccc2O1	.	24.3	-12.0	.	.	.
COc1ccc(Nc2c3c(nc4ccc(C)cc24)CCC3)cc1	41.0	21.1	54.3*	11.9	-2.9	-2.1%
CCN(CC)CCOc1c(Br)ccc2c1sc1nc3n(c(=O)c12)CCC3	.	.	85.6*	.	.	-7.7%
CC(CCCN1CCCC1)Nc1ccnc2cc(Cl)ccc12 (centres undefined)	51.0*	.	55.1*	13.6	-1.4	-15.0%
CO[C@H]1CN(C)C(=O)c2cc(NC(C)=O)ccc2OC[C@@H](C)N(Cc2cccc(F)c2)C[C@@H]1C	5.5	-2.0	-9.3	4.4	-5.6	.
Cc1ccc2nc3c(c(Nc4ccc5c(c4)OCCO5)c2c1)CCC3	46.9	.	60.5*	22.3	-3.7	-2.8%
CCN(CC)CCN(C(=O)c1ccc2ncsc2c1)c1nc2cc3c(cc2s1)OCO3	8.8	5.2	?	4.8	1.2	-5.0%
CO[C@H](CN(C)S(=O)(=O)c1cn(C)cn1)[C@@H](C)CN(C(=O)Nc1ccc(F)cc1)[C@@H](C)CO	-13.2	3.1	3.9	-0.7	-2.7	.
CCn1cc(C(=O)NCCN(C)C)c(=O)c2cc(F)c(N3CCN(C)CC3)cc21	-28.2	4.0	59.3*	-0.4	1.3	-12.6%
O=C(CN1CCCC1)Nc1ccc(-c2nc3cc(NC(=O)CN4CCCC4)ccc3o2)cc1	.	.	?	.	.	-22.2%
O=C(C[C@@H]1CC[C@H]2NC[C@H](O)COC[C@@H]2O1)N1CCc2ccccc2C1	1.7	-6.3	-6.4	-19.9	22.2	.
CC(C)c1cn(CC[C@H]2CC[C@H](NS(=O)(=O)c3ccccc3)[C@@H](CO)O2)nn1	5.5	21.5	6.8	-1.9	0.5	.
CC(C)NC1CCC(Nc2ccnc3cc(Cl)ccc23)CC1 (centres undefined)	-20.2	23.5	?	-4.9	10.6	-19.3%
Cc1cc(C)c2nc(C)cc(Nc3ccc(C(=O)NCCO)cc3)c2c1	6.4	10.7	50.2*	-1.2	-3.3	-21.8%
O=C(NC[C@@H]1CC[C@H]2[C@H](CN2Cc2ccccc2F)O1)C1CCCCC1	-0.7	.	.	-5.5	-1.1	.
SMILES	RAD52 anneal inh	GSIS activator	RAD54 inh	MLL AF4-AF9 inh	S100A4 inh HTS	Rad54 DNA ctr
CN(C)c1cc(NC(=O)CNC(C)(C)C)c2ccccc2n1	27.7	5.6	76.0*	.	-4.4	-11.1%
COc1cccc(-c2ccc([C@@H]3[C@H]4CN(CC5CCOCC5)CCCCN4[C@H]3CO)cc2)c1	41.8	.	1.4	4.6	-30.3	.
O=C(Nc1nnc(COc2ccc(F)cc2)s1)c1ccco1	-20.0	.	?	-3.3	4.4	-6.0%
C[C@H](CO)N1C[C@H](C)[C@H](CN(C)Cc2ccncc2)Oc2ccc(NC(=O)Nc3ccc(F)cc3)cc2CC1=O	2.0	-18.3	-4.4	-0.1	0.4	.
CC(C)NC(=O)N(C)C[C@@H]1Oc2c(NS(=O)(=O)c3ccc(F)cc3)cccc2C(=O)N([C@H](C)CO)C[C@H]1C	0.4	2.6	-4.2	-0.9	-8.4	.
O=C(NCC[C@H]1CC[C@@H](NS(=O)(=O)Cc2ccccc2)[C@H](CO)O1)C1CCCC1	-8.7	-2.5	-3.0	-0.3	4.1	.
O=C1C(c2c(O)[nH]c3ccccc23)=Nc2ccccc21	-8.7	.	-4.2	-2.8	-5.8	.
CC(=O)Nc1sc2c(c1-c1nc3ccccc3s1)CN(C(C)C)CC2	i	-51.7	67.5*	-4.2	-2.8	17.2µM*
COC(=O)c1c(NC(=O)c2ccc([N+](=O)[O-])o2)sc2c1CCN(C(C)C)C2	-11.7	.	68.0*	-7.5	0.4	8.9%
CCOc1cc2nc(-c3ccc(OC)c(OC)c3)nc(NCCCN3CCOCC3)c2cc1OC	.	.	84.6*	.	.	i
C[C@@H]1CN([C@@H](C)CO)C(=O)c2cc(C#CCN(C)C)cnc2O[C@H]1CN(C)S(C)(=O)=O	-4.2	18.8	-2.2	-1.8	12.2	.
OC[C@H]1[C@H](c2ccc(C#CC3CCCC3)cc2)[C@@H]2CN(CCC(F)(F)F)CCCCN12	30.1	24.4	12.3	22.4	?	.
CNS(=O)(=O)c1cccc(C(=O)OCC(=O)NCc2ccccc2)c1	6.1	-3.1	-0.4	.	0.7	.
COc1cccc(-c2nn(C)c3sc(C(=O)NCc4ccco4)cc23)c1	.	.	10.6	.	.	.
Cc1ccc2nc(C)c3c(c2c1)N(c1ccc(F)cc1)CC3	40.5	20.7	?	.	2.6	-14.2%
O=C(Cc1ccncc1)NCC[C@@H]1CC[C@H](NC(=O)C2CCOCC2)[C@H](CO)O1	-30.6	4.4	-15.0	0.3	6.8	.
CCN(CC)CCCNC(=O)C1CCN(c2ncnc3c2sc2cccc(F)c23)CC1	41.9	18.0	53.5*	3.2	3.3	-0.9%
CCCCN(C)CCNC(=O)c1cc2cc3ccc(OC)cc3nc2o1	7.4	-4.0	53.1*	0.6	0.0	-19.8%
O=C1c2cccc3cccc(c23)C(=O)N1CCCn1ccnc1	32.8	31.0	51.4*	3.6	-6.1	-13.8%
CCN(CC)CCNC(=O)c1cc2cc3ccc(OC)cc3nc2o1	18.6	4.5	50.5*	2.4	-2.8	-24.0%
C[C@@H]1CN([C@H](C)CO)C(=O)c2cccc(NC(=O)Nc3ccc(F)cc3)c2O[C@H]1CN(C)C(=O)Nc1ccc(F)cc1	21.2	-1.6	7.8	-0.9	-4.8	.
O=C(Nc1ccc(C(F)(F)F)cc1)N[C@@H]1C=C[C@@H](CC(=O)N2CCCCC2)O[C@H]1CO	4.8	2.9	-14.3	0.5	30.5	.
CCN1CCCC1CNC(=O)c1cc2c(-c3cccc(OC)c3)nn(C)c2s1 (centres undefined)	.	.	50.4*	.	.	-8.7%
CCCCN(C)CCNC(=O)c1cc2c(-c3cccc(OC)c3)nn(C)c2s1	65.2*	13.3	72.5*	4.2	-4.0	-15.8%
